Drawing on PubChem BioAssay, this text covers viability, differential viability (reversal) and inhibition for twelve compounds.

The source made the active and inactive calls.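 The calls were made as follows, unless noted: active = viability loss from added drug above about 55%, and viability with drug at most 40%, in both replicates (limit read from the data, passing the limit was not always enough); inconclusive = both conditions met in only one replicate; inactive = neither replicate meets both conditions.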

A short description of assay [1]: reduced viability of SK-BR-3 breast cancer cells – cell-based, 24 h, human, pilot screen (AID 572;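 active = viability at or below 10% of carrier control in both of two separate runs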;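 also: compound exposure lasted between 18 and 24 h rather than exactly 24 h; 100% = carrier-treated control wells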). To be noted: SK-BR-3 viability, CellTiter-Glo luminescence, at 10 µM, stronger effect = lower value. In general terms: Cellular ATP, detected with luciferase, serves as a proxy for viable cell number.
A short description of assay [2]: HUVEC growth inhibition – cell-based, human, primary screen (AID 575;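 active = viability at or below 30% in both replicate assays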;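 also: 100% = median of untreated cell wells with 0.1% DMSO on each plate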). The following applies: HUVEC proliferation, CellTiter-Glo luminescence, 72 h; at 10 µM; stronger effect = lower value. The method in brief: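 Test system: primary human umbilical vein endothelial cells; medium: endothelial basal medium with 2% FBS plus growth supplements; dosing: 10 µM compound only; times: 72 h treatment at 37 °C; signal: CTG luminescence; read-out: % viability relative to median vehicle-well signal on each plate; control set: vehicle and MePR control wells; plate: 384-well, collagen-coated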

The nature of assay [3]: H69AR cell proliferation blockers – human, duplicate replicates, primary screen (AID 580;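 active = viability at or under a set limit in both replicates, limit being median viability minus 3 SD, cut at about 48% in these data, passing the limit was not always enough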;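 also: 100% = mean luminescence of untreated wells and 0% = no signal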). The following applies: H69AR lung tumor cells viability, ATP luminescence, 72 h; at 10 µM; stronger effect = lower value.
The nature of assay [4]: MRP1 drug-resistance reversers in H69AR cells – cell-based, doxorubicin co-treatment, pilot screen (AID 601). The following applies: CellTiter-Glo, 72 h, at 10 µM; for differential viability (reversal): stronger effect = higher value.
The nature of assay [5]: yeast transport mutant growth inhibition pilot in 384-well plates, post-Golgi transport modulator project (AID 636; in the data active = inhibition above about 31%). The following applies: absorbance 615 nm, about 18 h, stronger effect = higher value.
Assay [6] is described as follows: growth suppression of yeast trafficking mutant, preliminary HTS, modulators of trafficking downstream of Golgi apparatus project, 1536-format plate, OD 615 nm (AID 637; in the data active = inhibition above about 30%). The following applies: yeast transport mutant growth, absorbance 615 nm, 18 h; stronger effect = higher value.
Setting [7] is: H69AR cells + 2 uM doxorubicin, measured here: viability with 2 uM doxorubicin, stronger effect = lower value.
Setting [8] is: H69AR cells, compound alone cytotoxicity.

One may read the viability as a read-out of living cells in per cent, often relative to untreated cells. In general, inhibition refers to the drop in the measured response relative to a control, in per cent. Consider `Cc1ccc2c(CC(=O)OCc3csc(C)n3)coc2c1`, for which the viability is 106% (inactive) in assay [1]; 90.3% (inactive) in assay [2]; 98.5% (inactive) in assay [3]; 96% in assay [4] (setting [7]); 98.5% in assay [4] (setting [8]). For the same compound, the differential viability (reversal) in assay [4] (H69AR cells + 2 uM doxorubicin) was 2.5% (inactive). The inhibition in assay [5] was -8.78% (inactive); in assay [6], 3.77% (inactive).

Take `O=C(NC1=NCCS1)c1ccc2c(c1)C(=O)N(Cc1ccco1)C2=O`: the viability was 85% (inactive) in assay [1]; 94% (inactive) in assay [2]; 93.6% (inactive) in assay [3]; 91.8% in assay [4] (setting [7]); 93.6% in assay [4] (setting [8]). Also, the differential viability (reversal) in assay [4] (H69AR cells + 2 uM doxorubicin) was 1.83% (inactive). The results for the inhibition in assay [5] and in assay [6] were -7.26% (inactive) and 4.73% (inactive), respectively.

`NNC(=O)c1ccncc1`: the viability in assay [1] was 108% (inactive); in assay [2] it was 101% (inactive); in assay [3], 104% (inactive); in assay [4] (setting [7]) it was 93.7%; in assay [4] (setting [8]), 104%. The differential viability (reversal) in assay [4] (H69AR cells + 2 uM doxorubicin) was 10.2% (inactive). For the same compound, the inhibition was 1.04% (inactive) in assay [5] and 17.5% (inactive) in assay [6].

In the case of `Cc1cccc(C(=O)O)c1NC(=O)c1ccc(F)cc1`, the viability is 109% (inactive) in assay [1]; 107% (inactive) in assay [2]; 104% (inactive) in assay [3]; 100% in assay [4] (setting [7]); 104% in assay [4] (setting [8]). Besides, in assay [4] (H69AR cells + 2 uM doxorubicin), the differential viability (reversal) was 3.75% (inactive). The inhibition in assay [5] was 0.27% (inactive); in assay [6] it was -1.09% (inactive).

Consider `C/C(Cl)=C\Cn1c(NCCc2ccccc2)nc2c1c(=O)n(C)c(=O)n2C`, for which the viability was 86% (inactive) in assay [1]; 78.7% (inactive) in assay [2]; 76% (inactive) in assay [3]; 66.6% in assay [4] (setting [7]); 76% in assay [4] (setting [8]). The differential viability (reversal) in assay [4] (H69AR cells + 2 uM doxorubicin) was 9.38% (inactive). The results for the inhibition in assay [5] and in assay [6] were -7.97% (inactive) and 2.17% (inactive), respectively.

Consider `O=C(O)c1cccc(NC(=O)C23CC4CC(C2)CC(n2cnc(Cl)n2)(C4)C3)c1`, for which the viability in assay [1] is 122% (inactive); in assay [2], 105% (inactive); in assay [3], 96.9% (inactive); in assay [4] (setting [7]), 91.1%; in assay [4] (setting [8]) it was 96.9%. Also, the differential viability (reversal) in assay [4] (H69AR cells + 2 uM doxorubicin) was 5.78% (inactive). Also, the inhibition in assay [5] was -1.95% (inactive); in assay [6], 0.98% (inactive).

For the compound `Cc1ccc(Cn2ccc(NC(=O)c3cc(-c4cccs4)on3)n2)cc1`, the viability in assay [1] was 96% (inactive); in assay [2], 48.7% (inactive); in assay [3], 82.9% (inactive); in assay [4] (setting [7]), 82.8%; in assay [4] (setting [8]), 82.9%. Besides, the differential viability (reversal) in assay [4] (H69AR cells + 2 uM doxorubicin) was 0.115% (inactive). Besides, the inhibition was -2.6% (inactive) in assay [5] and -2.46% (inactive) in assay [6].

Consider `Cc1ccc(C2=Nc3ccccc3NC(C)(c3ccc(C)o3)C2)o1` (stereo unspecified), for which the viability in assay [1] was 95% (inactive); in assay [2], 79% (inactive); in assay [3], 64% (inactive); in assay [4] (setting [7]) it was 74.7%; in assay [4] (setting [8]) it was 64%. For the same compound, in assay [4] (H69AR cells + 2 uM doxorubicin), the differential viability (reversal) was -10.7% (inactive). Further, the inhibition in assay [5] was 3.97% (inactive); in assay [6] it was 27.1% (inactive).

Take `O=C(COC(=O)c1cc(S(=O)(=O)N2CCOCC2)cs1)c1ccccc1`: the viability in assay [1] was 115% (inactive); in assay [2], 93.3% (inactive); in assay [3], 99.9% (inactive); in assay [4] (setting [7]) it was 83.5%; in assay [4] (setting [8]), 99.9%. For the same compound, in assay [4] (H69AR cells + 2 uM doxorubicin), the differential viability (reversal) is 16.3% (inactive). For the same compound, the results for the inhibition in assay [5] and in assay [6] were -3.64% (inactive) and -1.97% (inactive), respectively.

Take `O=C1C2ON(c3ccc(Cl)cc3)C(c3ccco3)C2C(=O)N1c1ccccc1` (stereo unspecified): the viability in assay [1] is 116% (inactive); in assay [2], 81.4% (inactive); in assay [3], 100% (inactive); in assay [4] (setting [7]), 91.2%; in assay [4] (setting [8]) it was 100%. For the same compound, the differential viability (reversal) in assay [4] (H69AR cells + 2 uM doxorubicin) is 8.97% (inactive). For the same compound, the inhibition in assay [5] was -2.6% (inactive); in assay [6], -3.61% (inactive).

For the compound `CCc1c(C)nc2ncnn2c1NCCc1ccc(OC)c(OC)c1`, the viability was 64% (inactive) in assay [1]; 103% (inactive) in assay [2]; 80.6% (inactive) in assay [3]; 81.1% in assay [4] (setting [7]); 80.6% in assay [4] (setting [8]). Also, in assay [4] (H69AR cells + 2 uM doxorubicin), the differential viability (reversal) is -0.53% (inactive). Also, the values for the inhibition in assay [5] and in assay [6] were -7.03% (inactive) and -0.18% (inactive), respectively.

As for `COc1ccc(OC)c(NC(=O)CSc2nnc(-c3ccco3)n2-c2ccccc2)c1`, the viability is 59% (inactive) in assay [1]; 83% (inactive) in assay [2]; 90.4% (inactive) in assay [3]; 85.4% in assay [4] (setting [7]); 90.4% in assay [4] (setting [8]). Also, the differential viability (reversal) in assay [4] (H69AR cells + 2 uM doxorubicin) is 5.04% (inactive). In addition, the results for the inhibition in assay [5] and in assay [6] were -6.3% (inactive) and 3.45% (inactive), respectively.
